ChEMBL document CHEMBL4041479, “Piperlongumine (piplartine) and analogues: Antiproliferative microtubule-destabilising agents” (Eur J Med Chem, 2017)
The source made the active and inactive calls. The calls are words filed in the database; no cut-off is given here.

Assays:
MCF7 [1] = test: Induction of reactive oxygen species generation in human MCF7 cells assessed as decrease in cell viability at 10 uM in presence of N-acetyl cysteine after 48 hrs by alamarBlue assay; assay type: functional, cell-based
In short: (§1)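 MCF-7 cells were seeded at 2.5×10^4 cells/mL and left to adhere. They were pre-treated 1 h with N-acetyl cysteine (1 mM) or Trolox (100 μM), then exposed to test agents for 48 h. Viability was measured by alamarBlue fluorescence as % of ethanol vehicle control. Mean of three independent experiments.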

MCF7 [2] = test: Induction of reactive oxygen species generation in human MCF7 cells assessed as decrease in cell viability at 1 to 10 uM in presence of N-acetyl cysteine after 48 hrs by alamarBlue assay; assay type: functional, cell-based
In short: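 MCF-7 cells seeded at 2.5×10^4 cells/mL, left overnight to adhere. After 23 h, pre-treated 1 hr with NAC (1 mM; 100 mM stock in sterile water), then compound for 48 h at 37 °C in 5% CO₂. alamarBlue added 5 h before endpoint, fluorescence ex 544/em 590 nm, blank subtracted. Viability as % of ethanol vehicle control, mean of three independent experiments.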

Homo sapiens [3] = organism: Homo sapiens; test: Binding affinity to colchicine-binding site of beta tubulin in human MCF7 cells assessed as inhibition of formation of protein-N,N'-Ethylene-bis(iodoacetamide) adduct at 10 uM after 2 hrs by Western blot method; assay type: cell-based
In short: (§2)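 MCF-7 or HT-29 cells were exposed to test agent or ethanol vehicle (0.1% v/v) for 2 h, with MCF-7 seeded at 1×10^6 cells/well overnight beforehand. Selected samples then received N,N'-ethylene-bis(iodoacetamide) for a further 1.5 h. Cells were washed in cold PBS, lysed in Laemmli buffer and run on SDS-PAGE. Three independent experiments.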

Homo sapiens [4] = organism: Homo sapiens; test: Binding affinity to colchicine-binding site of beta tubulin in human HT-29 cells assessed as inhibition of formation of protein-N,N'-Ethylene-bis(iodoacetamide) adduct at 10 uM after 2 hrs by Western blot method; assay type: cell-based; in short: as §2
MCF7 [5] = test: Induction of reactive oxygen species generation in human MCF7 cells assessed as decrease in cell viability at 100 nM in presence of N-acetyl cysteine after 48 hrs by alamarBlue assay; assay type: functional, cell-based; in short: as §1
MCF7 [6] = test: Induction of reactive oxygen species generation in human MCF7 cells assessed as decrease in cell viability at 0.1 to 10 uM in presence of N-acetyl cysteine after 48 hrs by alamarBlue assay; assay type: functional, cell-based; in short: as §1
Homo sapiens [7] = organism: Homo sapiens; test: Disruption of microtubule network in human MCF7 cells at 100 nM after 16 hrs by immunofluorescence analysis; assay type: cell-based
In short: (§3)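 MCF-7 cells were seeded at 1×10^5 cells/mL on chamber slides and treated for 16 h (vehicle 1% ethanol). Cells were fixed 20 min in 4% paraformaldehyde, permeabilised in 0.5% Triton X-100 and blocked in 5% BSA/PBST. Staining used anti-α-tubulin–FITC (DM1A) for 2 h at rt, then Alexa Fluor 488 for 1 h, with DAPI counterstain. Imaging was by confocal microscopy; three independent experiments.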

MCF7 [8] = test: Induction of apoptosis in human MCF7 cells assessed as downregulation of Bcl2 expression at 10 uM after 48 hrs by Western blot method; assay type: functional, cell-based
In short: (§4)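 MCF-7 cells were seeded at 5×10^5 cells/flask and exposed to 10 μM, vehicle (0.1% ethanol) or no treatment for 48 or 72 h. Cells were lysed in RIPA buffer with protease/phosphatase inhibitors, and equal protein (by BCA) was run on 12% SDS-PAGE. Blots were probed overnight at 4 °C for Bcl-2 (1:500) or Mcl-1 (1:1000), with GAPDH as loading control and ECL detection. Three independent experiments.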

MCF7 [9] = test: Induction of reactive oxygen species generation in human MCF7 cells assessed as decrease in cell viability at 1 to 20 uM in presence of trolox after 48 hrs by alamarBlue assay; assay type: functional, cell-based; in short: as §1
Homo sapiens [10] = organism: Homo sapiens; test: Induction of tubulin depolymerization in human MCF7 cells at 5 to 20 uM after 4 hrs by Western blot method; assay type: cell-based
In short: (§5)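 MCF-7 (1×10^6/well) or Jurkat cells were treated for 4 h with 1–20 μM or 0.1% ethanol. Cells were lysed in microtubule-preserving buffer (0.1 M PIPES pH 6.9, 2 M glycerol, 5 mM MgCl2, 2 mM EGTA, 0.5% Triton X-100, 4 μM paclitaxel) and centrifuged at 20,000g for 45 min. Soluble (supernatant) and polymer (pellet) fractions, 30 μg protein each, were immunoblotted for α-tubulin with a GAPDH loading control. Three experiments.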

MCF7 [11] = test: Cell cycle arrest in human MCF7 cells assessed as G0/G1 phase accumulation at 10 uM after 48 hrs by propidium iodide staining based flow cytometry; assay type: functional
In short: (§6)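 MCF-7 cells were seeded at 1×10^5 cells/mL and treated after 24 h with 5, 10 or 20 μM or 0.1% ethanol for 24 or 48 h. Cells were pooled, fixed in ice-cold 70% ethanol at −20 °C for 24 h, then stained with RNase A and propidium iodide for 30 min at 37 °C in the dark. Flow cytometry used FL-2, ≥10,000 gated cells, and sub-G1/G0G1/G2/M were scored by DNA content. Mean ± SEM of three; one-way ANOVA with Dunnett's test.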

MCF7 [12] = test: Cell cycle arrest in human MCF7 cells assessed as G2/M phase accumulation at 5 uM after 24 hrs by propidium iodide staining based flow cytometry; assay type: functional; in short: as §6
MCF7 [13] = test: Cell cycle arrest in human MCF7 cells assessed as G2/M phase accumulation at 20 uM after 24 hrs by propidium iodide staining based flow cytometry
MCF7 [14] = test: Cell cycle arrest in human MCF7 cells assessed as sub G0/G1 phase accumulation at 20 uM after 48 hrs by propidium iodide staining based flow cytometry; assay type: functional; in short: as §6
Homo sapiens [15] = organism: Homo sapiens; test: Induction of microtubule depolymerization in human MCF7 cells at 10 uM after 16 hrs by immunofluorescence analysis; assay type: cell-based; in short: as §3
MCF7 [16] = test: Cell cycle arrest in human MCF7 cells assessed as G2/M phase accumulation at 10 uM after 48 hrs by propidium iodide staining based flow cytometry; assay type: functional; in short: as §6
MCF7 [17] = test: Antiproliferative activity in human MCF7 cells assessed as cell viability after 48 hrs by alamarBlue assay; assay type: functional, cell-based; settings: MCF7, 48 h
In short: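 Cells were seeded at 2.5×10^4 cells/mL and treated after 24 h with vehicle (0.1% v/v ethanol) or a dose range (0.1–20 μM) for 48 h at 37 °C in 5% CO2. Media-only blanks were subtracted, and viability is given as % of vehicle. Sextuplicate wells, three independent experiments.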

Homo sapiens [18] = organism: Homo sapiens; test: Effect on tubulin polymerization in human Jurkat cells at 1; assay type: cell-based; in short: as §5
MCF7 [19] = test: Induction of apoptosis in human MCF7 cells assessed as downregulation of Mcl-1 expression at 10 uM after 72 hrs by Western blot method; assay type: functional, cell-based; in short: as §4
MCF7 [20] = test: Cytotoxicity against human MCF7 cells after 24 hrs by MTT assay; assay type: functional, cell-based; settings: MCF7, 24 h
Jurkat [21] = test: Cytotoxicity against human Jurkat cells after 24 hrs by MTT assay; assay type: functional, cell-based
MCF7 [22] = test: Cell cycle arrest in human MCF7 cells assessed as G0/G1 phase accumulation at 20 uM after 24 hrs by propidium iodide staining based flow cytometry; assay type: functional; in short: as §6
MCF7 [23] = test: Cell cycle arrest in human MCF7 cells assessed as G2/M phase accumulation at 20 uM after 48 hrs by propidium iodide staining based flow cytometry
MCF7 [24] = test: Cell cycle arrest in human MCF7 cells assessed as G0/G1 phase accumulation at 20 uM after 48 hrs by propidium iodide staining based flow cytometry; assay type: functional; in short: as §6
Homo sapiens [25] = organism: Homo sapiens; test: Disruption of microtubule network in human MCF7 cells at 20 uM after 16 hrs by immunofluorescence analysis; assay type: cell-based; in short: as §3
Jurkat [26] = test: Antiproliferative activity in human Jurkat cells assessed as cell viability after 48 hrs by alamarBlue assay; assay type: functional, cell-based
In short: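 Cells were seeded at 2.5×10^4 cells/mL and treated after 24 h with vehicle (0.1% v/v ethanol) or a dose range (0.1–20 μM) for 48 h at 37 °C in 5% CO2. AlamarBlue was added 5 h before the end and read as fluorescence (ex 544/em 590 nm). Media-only blanks were subtracted, and viability is given as % of vehicle. Sextuplicate wells, three independent experiments.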

Homo sapiens [27] = organism: Homo sapiens; test: Binding affinity to colchicine-binding site of beta tubulin in human HT-29 cells assessed as inhibition of formation of protein-N,N'-Ethylene-bis(iodoacetamide) adduct at 40 uM after 2 hrs by Western blot method; assay type: cell-based; in short: as §2
MCF7 [28] = test: Cell cycle arrest in human MCF7 cells assessed as G0/G1 phase accumulation at 10 uM after 24 hrs by propidium iodide staining based flow cytometry; assay type: functional; in short: as §6
Homo sapiens [29] = organism: Homo sapiens; test: Effect on tubulin polymerization in human MCF7 cells at 1; assay type: cell-based; in short: as §5
MCF7 [30] = test: Cell cycle arrest in human MCF7 cells assessed as sub G0/G1 phase accumulation at 10 uM after 48 hrs by propidium iodide staining based flow cytometry; assay type: functional; in short: as §6
Homo sapiens [31] = organism: Homo sapiens; test: Binding affinity to colchicine-binding site of beta tubulin in human MCF7 cells assessed as inhibition of formation of protein-N,N'-Ethylene-bis(iodoacetamide) adduct at 40 uM after 2 hrs by Western blot method; assay type: cell-based; in short: as §2
Homo sapiens [32] = organism: Homo sapiens; test: Induction of tubulin depolymerization in human Jurkat cells at 5 to 20 uM after 4 hrs by Western blot method; assay type: cell-based; in short: as §5
MCF7 [33] = test: Cell cycle arrest in human MCF7 cells assessed as G2/M phase accumulation at 5 uM after 48 hrs by propidium iodide staining based flow cytometry; assay type: functional; in short: as §6
MCF7 [34] = test: Cell cycle arrest in human MCF7 cells assessed as G2/M phase accumulation at 10 uM after 24 hrs by propidium iodide staining based flow cytometry; assay type: functional; in short: as §6
MCF7 [35] = test: Induction of reactive oxygen species generation in human MCF7 cells assessed as decrease in cell viability at 1 to 20 uM in presence of N-acetyl cysteine after 48 hrs by alamarBlue assay; assay type: functional, cell-based; in short: as §1
MCF-10A = test: Cytotoxicity in human MCF10A cells at 10 uM after 24 to 48 hrs by alamarBlue assay; assay type: cell-based
In short: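 MCF-10a cells were grown in DMEM/F12 with 5% horse serum, EGF, hydrocortisone, cholera toxin and insulin. They were treated at 1, 5, 10 or 20 μM for 48 h. Read-out was alamarBlue fluorescence, blank-subtracted and expressed as % of ethanol vehicle control. Mean of three independent experiments; unpaired two-tailed t-test.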

Bos taurus = organism: Bos taurus; test: Induction of bovine tubulin depolymerization at 25 uM measured every 30 secs for 60 mins by spectrophotometry
In short: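 Purified tubulin plus GTP was incubated at 37 °C with test agent or 1% ethanol vehicle. Assembly was followed as absorbance (light scattering) at 340 nm every 30 s for 60 min. Mean of three experiments run in duplicate.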

COc1cc(C(=O)/C=C/c2ccc(N(C)C)cc2)cc(OC)c1OC
Activity (MCF7 [1]): inactive

COc1cc2c(c(OC)c1OC)-c1ccc(OC)c(=O)cc1[C@@H](NC(C)=O)CC2
Activity (MCF7 [2]): inactive

COc1ccc(/C=C(\C)C(=O)c2cc(OC)c(OC)c(OC)c2)cc1O
Activity (MCF7 [1]): inactive

COc1ccc(/C=C\c2cc(OC)c(OC)c(OC)c2)cc1O
inhibition (Homo sapiens [3]): Active | inhibition (Homo sapiens [4]): Active | Activity (MCF7 [5]): inactive | Activity (MCF7 [6]): inactive | Activity (Homo sapiens [7]): Active

COc1ccc(OC)c(C(=O)/C(C)=C/c2ccc(N(C)C)cc2)c1
Activity (MCF7 [1]): inactive

COc1cc(/C=C/C(=O)N2CCC=CC2=O)cc(OC)c1OC [PIPLARTINE]
Activity (MCF7 [8]): Active | Activity (MCF7 [9]): Active | Activity (Homo sapiens [10]): Active | Activity (MCF7 [11]): 21% | Activity (MCF7 [12]): 13% | Activity (MCF7 [13]): 12% | Activity (MCF7 [14]): 4.9% | Activity (Homo sapiens [15]): Active | Activity (MCF7 [16]): 15% | IC50 (MCF7 [17]): 1.2 µM | Activity (Homo sapiens [18]): inactive | Activity (MCF7 [19]): Active | IC50 (MCF7 [20]): 8 µM | IC50 (Jurkat [21]): 5 µM | Activity (MCF7 [22]): 15% | Activity (MCF7 [23]): 10% | Activity (MCF7 [24]): 19% | Activity (Homo sapiens [25]): Active | IC50 (Jurkat [26]): 1.4 µM | inhibition (Homo sapiens [27]): inactive | Activity (MCF7 [28]): 16% | Activity (Homo sapiens [29]): inactive | Activity (MCF7 [30]): 4.3% | inhibition (Homo sapiens [31]): inactive | Activity (Homo sapiens [32]): Active | Activity (MCF7 [33]): 6% | Activity (MCF7 [34]): 16% | Activity (MCF7 [35]): inactive | Activity (MCF-10A): 90% | Activity (Bos taurus): Active
